From ChEMBL document CHEMBL1154577, “Cytotoxic biflavonoids from Selaginella delicatula” (J Nat Prod, 2000)

Key:
Raji [1] = assay: Cytotoxicity against human Raji cells at 12.5 uM after 3 days; type: functional; settings: 72 h
How it was run: (§1)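 K562 (erythroleukemia) and Raji (EBV-transformed B) cells grown in RPMI-1640 with 10% FCS, 100 U/mL penicillin and 100 µg/mL streptomycin at 37 °C under humidified 5% CO2. They were cultured with or without various concentrations for 3 days, then pulsed with tritiated thymidine for 16 h before harvest. Radioactivity was counted by scintillation and inhibition calculated; mean of three independent experiments.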

Calu-1 [2] = assay: Cytotoxicity against human Calu1 cells at 100 uM after 3 days; type: functional; settings: Calu-1, 72 h
How it was run: (§2)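 Vero, Wish, Calu-1 and HeLa cells were kept in MEM with 10% FCS, 100 µg/mL streptomycin and 100 U/mL penicillin at 37 °C under humidified 5% CO2. Cells were exposed to various concentrations, or none, for 3 days, with a tritiated thymidine pulse for the final 16 h before harvest. Incorporation was read by scintillation counting and inhibition calculated; three independent experiments averaged.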

Calu-1 [3] = assay: Cytotoxicity against human Calu1 cells at 25 uM after 3 days; type: functional; settings: Calu-1, 72 h; how it was run: as §2
WISH [4] = assay: Cytotoxicity against human Wish cells at 100 uM after 3 days; type: cell-based; settings: 72 h; how it was run: as §2
K562 [5] = assay: Cytotoxicity against human K562 cells at 100 uM after 3 days; type: functional; settings: K562, 72 h; how it was run: as §1
Calu-1 [6] = assay: Cytotoxicity against human Calu1 cells at 12.5 uM after 3 days; type: functional; settings: Calu-1, 72 h; how it was run: as §2
Raji [7] = assay: Cytotoxicity against human Raji cells at 50 uM after 3 days; type: functional; settings: 72 h; how it was run: as §1
HeLa [8] = assay: Cytotoxicity against human HeLa cells at 100 uM after 3 days; type: functional; settings: 72 h; how it was run: as §2
[9] = Cytotoxicity against african green monkey Vero cells at 100 uM after 3 days; type: cell-based; settings: chlorocebus sabaeus, read-out: INH; how it was run: as §2
Raji [10] = assay: Cytotoxicity against human Raji cells at 25 uM after 3 days; type: functional; settings: 72 h; how it was run: as §1
Raji [11] = assay: Cytotoxicity against human Raji cells at 100 uM after 3 days; type: functional; settings: 72 h; how it was run: as §1
Calu-1 [12] = assay: Cytotoxicity against human Calu1 cells at 50 uM after 3 days; type: functional; settings: Calu-1, 72 h; how it was run: as §2
Calu-1 [13] = assay: Cytotoxicity against human Calu1 cells after 3 days; type: functional, cell-based; settings: Calu-1, 72 h; how it was run: as §2
WISH [14] = assay: Cytotoxicity against human Wish cells after 3 days; type: cell-based; settings: 72 h; how it was run: as §2
Raji [15] = assay: Cytotoxicity against human Raji cells after 3 days; type: functional, cell-based; settings: 72 h; how it was run: as §1
K562 [16] = assay: Cytotoxicity against human K562 cells after 3 days; type: functional, cell-based; settings: K562, 72 h; how it was run: as §1
Vero = assay: Cytotoxicity against african green monkey Vero cells after 3 days; type: cell-based; settings: Chlorocebus sabaeus, 72 h; how it was run: as §2
HeLa [17] = assay: Cytotoxicity against human HeLa cells after 3 days; type: functional, cell-based; settings: 72 h; how it was run: as §2

| SMILES | inhibition at 12.5 µM (Raji [1]) [%] | inhibition at 100 µM (Calu-1 [2]) [%] | inhibition at 25 µM (Calu-1 [3]) [%] | inhibition (INH) (WISH [4]) [%] | inhibition at 100 µM (K562 [5]) [%] | inhibition at 12.5 µM (Calu-1 [6]) [%] | inhibition at 50 µM (Raji [7]) [%] | inhibition at 100 µM (HeLa [8]) [%] | cytotoxicity at 72 h, 100 µM [9] [%] | inhibition at 25 µM (Raji [10]) [%] | inhibition at 100 µM (Raji [11]) [%] | inhibition at 50 µM (Calu-1 [12]) [%] | IC50 (Calu-1 [13]) [µM] | IC50 (WISH [14]) [µM] | IC50 (Raji [15]) [µM] | IC50 (K562 [16]) [µM] | IC50 (Vero) [µM] | IC50 (HeLa [17]) [µM] |
| --- | --- | --- | --- | --- | --- | --- | --- | --- | --- | --- | --- | --- | --- | --- | --- | --- | --- | --- |
| COc1ccc(-c2cc(=O)c3c(O)cc(O)cc3o2)cc1-c1c(O)cc2oc(-c3ccc(O)cc3)cc(=O)c2c1O | 34.2 | 100 | 44.6 | -90 | 10.8 | 42.6 | 68.5 | 5.5 | -6.6 | 60.7 | 98.4 | 77.9 | – | – | – | – | – | – |
| COc1cc(O)c2c(=O)cc(-c3ccc(OC)c(-c4c(O)cc5c(c4O)C(=O)C[C@H](c4ccc(O)cc4)O5)c3)oc2c1 | 17.9 | 100 | 29.9 | -65 | 18 | 15.8 | 24.7 | 35 | 26.8 | 22.3 | 96.3 | 55.4 | – | – | – | – | – | – |
| COc1cc(O)c2c(=O)cc(-c3ccc(OC)c(-c4c(O)cc5oc(-c6ccc(O)cc6)cc(=O)c5c4O)c3)oc2c1 | – | – | – | – | – | – | – | – | – | – | – | – | > 100 | > 100 | > 100 | > 100 | > 100 | > 100 |
| COc1cc(O)c2c(=O)cc(-c3ccc(OC)c(-c4c(OC)cc5c(c4O)C(=O)C[C@H](c4ccc(O)cc4)O5)c3)oc2c1 | – | – | – | – | – | – | – | – | – | – | – | – | > 100 | > 100 | > 100 | > 100 | > 100 | > 100 |
| O=c1cc(-c2ccc(O)c(-c3c(O)cc(O)c4c(=O)cc(-c5ccc(O)cc5)oc34)c2)oc2cc(O)cc(O)c12 [AMENTOFLAVONE] | – | – | – | – | – | – | – | – | – | – | – | – | > 100 | > 100 | > 100 | > 100 | > 100 | > 100 |
| O=c1cc(-c2ccc(O)c(-c3c(O)cc4oc(-c5ccc(O)cc5)cc(=O)c4c3O)c2)oc2cc(O)cc(O)c12 [ROBUSTAFLAVONE] | – | – | – | – | – | – | – | – | – | – | – | – | > 100 | > 100 | > 100 | > 100 | > 100 | > 100 |
